The results in this text go back to ChEMBL document CHEMBL2086296, “Synthesis of novel quinoline-2-one based chalcones of potential anti-tumor activity” (Eur J Med Chem, 2012).

Series [1] concerns K562. The experiment in a line: (§1) Cytotoxicity against human K562 cells after 24 hrs by SRB assay. In kind it is cell-based. As to conditions: k562, 24 h. A digest of the protocol: (§2)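 NCI 60-cell screen. Cells grown in RPMI 1640 with 5% FBS and 2 mM L-glutamine, seeded at 5,000–40,000 cells/well, preincubated 24 h at 37 °C in 5% CO2. Drug stock in DMSO, diluted in medium with gentamicin; five final concentrations, 100, 10, 1.0, 0.1 and […]. Time-zero plates were TCA-fixed. Protein read by SRB staining; GI50, TGI and LC50 taken relative to time-zero.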

The subject of series [2] is A498. Nature of the series: (§3) Cytotoxicity against human A498 cells after 24 hrs by SRB assay. As to conditions: a498, 24 h. In kind it is cell-based. A digest of the protocol:
as §2
(In general: The SRB assay estimates cell density from bound dye.)

Series [3] concerns PC-3. Nature of the series: (§4) Cytotoxicity against human PC3 cells after 24 hrs by SRB assay. In kind it is functional. As to conditions: PC-3, 24 h. The gist of the method:
(§5)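 NCI 60-line screen. Cells in RPMI 1640 with 5% FBS and 2 mM L-glutamine, seeded at 5,000–40,000 cells/well by doubling time, then incubated 24 h at 37 °C, 5% CO2 before dosing. Time-zero plates fixed with TCA at drug addition. DMSO stocks diluted in medium with gentamicin to five concentrations, […]. Protein read by SRB staining. GI50, TGI and LC50 derived relative to control and time-zero.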

The test system of series [4] is A498. The series is described as §3. As to conditions: A498, 24 h. In kind it is functional. A digest of the protocol: as §5
Series [5] has as its system PC-3. The description is as §4. In kind it is cell-based. The settings on record: pc-3, 24 h. The gist of the method: as §2
In series [6] the test system is K562. Described as §1. In kind it is functional. The settings on record: K562, 24 h. The gist of the method:
as §5

Series [7] concerns Mus musculus. Nature of the series: Acute toxicity in athymic nude mouse assessed as mortality up to 400 mg/kg, ip after 2 weeks. It is filed as organism-based. The arrangement: dose 400 mg/kg, route intraperitoneal. The settings on record: in vivo, 336 h. A digest of the protocol:
(§6)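 Single ip injection in athymic nude mice, one mouse per dose at 400, 200 and 100 mg/kg, dosed at 0.1 mL/10 g body weight, with feed and water ad libitum. Animals observed for 2 weeks and sacrificed on >20% body weight loss or other signs of significant toxicity. If all three were sacrificed, 50, 25 and 12.5 mg/kg were tested next.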

For series [8], the system named is Mus musculus. The experiment in a line: Acute toxicity in athymic nude mouse assessed as weight loss up to 400 mg/kg, ip after 2 weeks. In kind it is organism-based. The arrangement: dose 400 mg/kg, route intraperitoneal. As to conditions: in vivo, 336 h. The gist of the method:
as §6

The term LC50 denotes the concentration lethal to half of the exposed cells or organisms. A low value points to a more lethal substance. One may read the GI50 as the concentration that inhibits growth by half. A higher GI50 goes with less potent growth inhibition. For orientation: TGI means the concentration at which net growth stops. High values mean less potent growth arrest, low ones more potent growth arrest. Turning to `O=C(/C=C/c1cc2ccccc2[nH]c1=O)c1ccc(O)cc1`, the LC50 was above 100 µM in series [1], 47.8 µM in series [2] and above 100 µM in series [5]. The GI50 was determined as 5.39 µM in series [3], 8.44 µM in series [4] and 3.89 µM in series [6]. The TGI in series [3] was 55.3 µM; in series [4], 21.3 µM; in series [6], above 100 µM.
Turning to `O=C(/C=C/c1cc2ccccc2[nH]c1=O)/C=C/c1cc2ccccc2[nH]c1=O`, the Activity result in series [7] and in series [8] was “Non-toxic” in each case.
